A selection: hits, their analogues and other compounds. The true share with any hit is near 1.9%.
CHRM5 agonist = human M5 muscarinic receptor agonists, primary screen, CHO-K1 cells, Fluo-8 calcium fluorescence; CHO-K1 hM5 cells; 0% DMSO wells, 100% maximal acetylcholine response; 360,000 compounds, 0.19% hits; Muscarinic acetylcholine receptor M5 (Homo sapiens), P08912; activation, % at 3 µM;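 active means activation above the run's mean over test compounds plus 3 SD, cut at about 23% in these data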;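 further: signal is peak over basal fluorescence ratio across the kinetic read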
Target sequence (P08912 whole entry, looked up): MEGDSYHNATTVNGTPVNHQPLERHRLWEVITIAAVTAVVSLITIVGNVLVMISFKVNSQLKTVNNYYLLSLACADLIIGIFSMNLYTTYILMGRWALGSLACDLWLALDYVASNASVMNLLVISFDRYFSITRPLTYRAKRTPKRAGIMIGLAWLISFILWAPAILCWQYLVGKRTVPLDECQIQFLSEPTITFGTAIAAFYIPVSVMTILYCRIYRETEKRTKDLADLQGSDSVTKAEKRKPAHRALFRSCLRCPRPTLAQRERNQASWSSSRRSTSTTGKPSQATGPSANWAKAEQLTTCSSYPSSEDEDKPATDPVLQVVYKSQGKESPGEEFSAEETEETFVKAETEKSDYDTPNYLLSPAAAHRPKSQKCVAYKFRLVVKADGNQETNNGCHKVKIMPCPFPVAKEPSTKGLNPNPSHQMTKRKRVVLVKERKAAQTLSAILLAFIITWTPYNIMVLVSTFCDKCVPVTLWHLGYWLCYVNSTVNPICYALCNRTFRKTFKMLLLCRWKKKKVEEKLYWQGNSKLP
CHRM5 PAM = human M5 muscarinic receptor positive allosteric modulators, primary screen, CHO-K1 cells, Fluo-8 calcium fluorescence | 360,000 compounds, 0.3% hits | activation, % at 3 µM | CHO-K1 hM5, ACh EC20 PAM; 0% = ACh EC20, 100% = ACh EC100 | Muscarinic acetylcholine receptor M5 (Homo sapiens), P08912 | AID 624038, 2012;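 active means activation above the run cutoff, the mean activation of all test compounds plus 3 SD, cut at about 18% in these data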
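Assay system: CHO-K1 hM5 cells. Also added: acetylcholine at EC20 concentration, added after compound. Dosing: 3 µM, single dose. Times: compound preincubation 140 s before EC20 acetylcholine addition. Signal: Fluo-8 calcium fluorescence. Measure: % activation relative to EC20 and EC100 ACh responses. Repeats: singlicate, one well per test compound.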
CHRM4 PAM = human M4 muscarinic receptor positive allosteric modulators, primary screen, CHO-K1 cells, Fluo-8 calcium fluorescence; CHO-K1 hM4/Gqi5, ACh EC20; 0% = ACh EC20, 100% = maximal ACh; activation, % at 3 µM; 360,000 compounds, 0.4% hits; Muscarinic acetylcholine receptor M4 (Homo sapiens), P08173; AID 624126, 2012;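 active means activation above its plate's cutoff, the mean activation of sample wells plus 3 SD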
CHRM4 antagonist = human M4 muscarinic receptor antagonists, primary screen, CHO cells, Fluo-8 calcium fluorescence | Muscarinic acetylcholine receptor M4 (Homo sapiens), P08173 | CHO-hM4 cells, ACh EC80 | inhibition, % at 3 µM | 360,000 compounds, 0.73% hits;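 active means inhibition above its plate's cutoff, the mean inhibition of sample wells plus 3 SD, cut at about 27% in these data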
CHRM4 agonist = human M4 muscarinic receptor agonists, primary screen, CHO-K1 cells, Fluo-8 calcium fluorescence; Muscarinic acetylcholine receptor M4 (Homo sapiens), P08173; CHO-K1 hM4/Gqi5; vehicle 0%, full acetylcholine response 100%; activation, % at 3 µM; 360,000 compounds, 0.14% hits; AID 624127, 2012;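 active means activation above the run mean over all test wells plus 3 SD, cut at about 32% in these data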;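 further: peak over basal fluorescence ratio per well then scaled between controls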
M5 antag = human M5 muscarinic receptor antagonists, primary screen, CHO cells, Fluo-8 calcium fluorescence | Muscarinic acetylcholine receptor M5 (Homo sapiens), P08912 | CHO-hM5 cells, ACh EC80 | inhibition, % at 3 µM | 360,000 compounds, 0.59% hits;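 active means inhibition above a per-plate cutoff, the mean of that plate's test compounds plus 3 SD, cut at about 27% in these data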
Numbers stand for hits.

How did COc1ccc(OC)c(/C=C2\NC(=O)NC2=O)c1 do in these assays?
CHRM5 agonist: inactive; CHRM5 PAM: inactive; CHRM4 PAM: inactive; CHRM4 antagonist: inactive; CHRM4 agonist: inactive; M5 antag: inactive

How did O=C(CN1CCN(C(=O)CNC(=O)c2ccc3c(c2)OCO3)CC1)Nc1cccc(F)c1 do in these assays?
CHRM5 agonist: inactive; CHRM5 PAM: 19; CHRM4 PAM: inactive; CHRM4 antagonist: inactive; CHRM4 agonist: inactive; M5 antag: inactive

How did OC(c1ccc(F)c(F)c1)c1nc(-c2csc3ccccc23)cs1 (stereo not given) do in these assays?
CHRM5 agonist: inactive; CHRM5 PAM: inactive; CHRM4 PAM: inactive; CHRM4 antagonist: inactive; CHRM4 agonist: inactive; M5 antag: inactive

Results for c1ccc2c(c1)nnn2CNc1nccs1 ?
CHRM5 agonist: inactive; CHRM5 PAM: inactive; CHRM4 PAM: 22; CHRM4 antagonist: inactive; CHRM4 agonist: inactive; M5 antag: inactive

Results for COc1ccc(Nc2sc(C(=O)c3ccc(Cl)cc3)c(N)c2C(=O)Nc2ccccc2OC)cc1 ?
CHRM5 agonist: 39; CHRM5 PAM: inactive; CHRM4 PAM: inactive; CHRM4 antagonist: 50; CHRM4 agonist: 74; M5 antag: inactive

What do the screens show for `CCOC(=O)c1cnc2c(CC)cccc2c1NCCN1CCOCC1`?
CHRM5 agonist: inactive; CHRM5 PAM: inactive; CHRM4 PAM: inactive; CHRM4 antagonist: inactive; CHRM4 agonist: inactive; M5 antag: 27.5

Results for O=C(c1cccc(Cl)c1)C1CCCN(C(=O)c2ccoc2)C1 (stereo not given) ?
CHRM5 agonist: inactive; CHRM5 PAM: inactive; CHRM4 PAM: inactive; CHRM4 antagonist: inactive; CHRM4 agonist: inactive; M5 antag: 39

Results for CC(C)COc1ccc(-c2nnc(-c3ccncc3)o2)cc1 ?
CHRM5 agonist: inactive; CHRM5 PAM: inactive; CHRM4 PAM: inactive; CHRM4 antagonist: inactive; CHRM4 agonist: inactive; M5 antag: inactive

What do the screens show for `Cc1ccnc(NS(=O)(=O)c2ccc(NC(=O)C34CC5CC(CC(C5)C3)C4)cc2)n1`?
CHRM5 agonist: inactive; CHRM5 PAM: 28; CHRM4 PAM: inactive; CHRM4 antagonist: inactive; CHRM4 agonist: inactive; M5 antag: inactive

How did COCCCNc1nc2ccccc2nc1NS(=O)(=O)c1cccc(Cl)c1 do in these assays?
CHRM5 agonist: inactive; CHRM5 PAM: inactive; CHRM4 PAM: inactive; CHRM4 antagonist: inactive; CHRM4 agonist: inactive; M5 antag: inactive

How did COc1cc(/C=C/C(=O)/C=C(O)/C=C/c2ccc(O)c(OC)c2)ccc1O do in these assays?
CHRM5 agonist: 39; CHRM5 PAM: inactive; CHRM4 PAM: inactive; CHRM4 antagonist: 32; CHRM4 agonist: 44; M5 antag: 37

How did OCCc1ccc(NCCc2cccs2)cc1 do in these assays?
CHRM5 agonist: inactive; CHRM5 PAM: inactive; CHRM4 PAM: inactive; CHRM4 antagonist: inactive; CHRM4 agonist: inactive; M5 antag: inactive

What do the screens show for `Cc1cccn2c(=O)c(C=O)c(N3CCCCC3)nc12`?
CHRM5 agonist: inactive; CHRM5 PAM: 20; CHRM4 PAM: inactive; CHRM4 antagonist: inactive; CHRM4 agonist: inactive; M5 antag: inactive

Results for CCCCOCCCNc1ncnc2c1[nH]c1ccccc12 ?
CHRM5 agonist: inactive; CHRM5 PAM: inactive; CHRM4 PAM: inactive; CHRM4 antagonist: 31; CHRM4 agonist: inactive; M5 antag: 28

Results for C=CCN1CC(=O)N2Cc3[nH]c4ccccc4c3C[C@H]2C1=O ?
CHRM5 agonist: inactive; CHRM5 PAM: inactive; CHRM4 PAM: inactive; CHRM4 antagonist: 43; CHRM4 agonist: inactive; M5 antag: inactive

How did COc1ccc(S(=O)(=O)N2CCN(C(=O)C3COc4ccccc4O3)CC2)cc1 (stereo not given) do in these assays?
CHRM5 agonist: inactive; CHRM5 PAM: inactive; CHRM4 PAM: inactive; CHRM4 antagonist: 31.8; CHRM4 agonist: inactive; M5 antag: inactive

What do the screens show for `NC(COCc1ccccc1)c1csc(Nc2ccc(C(=O)NCCO)cc2)n1` (stereo not given)?
CHRM5 agonist: inactive; CHRM5 PAM: inactive; CHRM4 PAM: inactive; CHRM4 antagonist: inactive; CHRM4 agonist: inactive; M5 antag: inactive

How did CC1=NOC(=O)/C1=C\c1ccc(-c2ccc(Cl)c(C(=O)O)c2)o1 do in these assays?
CHRM5 agonist: inactive; CHRM5 PAM: inactive; CHRM4 PAM: inactive; CHRM4 antagonist: inactive; CHRM4 agonist: inactive; M5 antag: inactive

What do the screens show for `COc1ncnc2c1cnn2-c1ccccc1`?
CHRM5 agonist: inactive; CHRM5 PAM: inactive; CHRM4 PAM: 27; CHRM4 antagonist: inactive; CHRM4 agonist: inactive; M5 antag: inactive

How did CC(=O)NCCNC(=O)c1ccc(NC2=NC3CS(=O)(=O)CC3S2)cc1 (stereo not given) do in these assays?
CHRM5 agonist: inactive; CHRM5 PAM: 26.7; CHRM4 PAM: inactive; CHRM4 antagonist: inactive; CHRM4 agonist: inactive; M5 antag: 29.3

What do the screens show for `COCCCNC(=O)C[C@@H]1C[C@@]2(C(=O)OC)CC(C)(C)CC=C2N(Cc2ccc3c(c2)OCO3)C1=O`?
CHRM5 agonist: inactive; CHRM5 PAM: inactive; CHRM4 PAM: inactive; CHRM4 antagonist: inactive; CHRM4 agonist: inactive; M5 antag: inactive

What do the screens show for `OCc1ccnc2c(O)cccc12`?
CHRM5 agonist: inactive; CHRM5 PAM: 21.5; CHRM4 PAM: inactive; CHRM4 antagonist: inactive; CHRM4 agonist: inactive; M5 antag: inactive

How did CC(C)c1[nH]nc2c1C1(CCN(Cc3ccccc3)CC1)C(C#N)=C(N)O2 do in these assays?
CHRM5 agonist: inactive; CHRM5 PAM: inactive; CHRM4 PAM: inactive; CHRM4 antagonist: 32; CHRM4 agonist: inactive; M5 antag: inactive

What do the screens show for `NC1=NC[C@@H](CC2CCCCC2)N1CCc1cc(C(F)(F)F)cc(C(F)(F)F)c1`?
CHRM5 agonist: inactive; CHRM5 PAM: inactive; CHRM4 PAM: inactive; CHRM4 antagonist: inactive; CHRM4 agonist: inactive; M5 antag: 45.1

What do the screens show for `Cc1c2cc(O)c(=O)cc-2oc2cc(O)c(O)cc12`?
CHRM5 agonist: inactive; CHRM5 PAM: inactive; CHRM4 PAM: inactive; CHRM4 antagonist: inactive; CHRM4 agonist: inactive; M5 antag: inactive

What do the screens show for `COc1ccc(NC(=O)c2cc(C3CCCCN3S(=O)(=O)c3ccccc3)on2)c(C)c1` (stereo not given)?
CHRM5 agonist: inactive; CHRM5 PAM: inactive; CHRM4 PAM: inactive; CHRM4 antagonist: inactive; CHRM4 agonist: inactive; M5 antag: inactive

What do the screens show for `CCN(CC)CCNC(C(=O)Nc1cccc(C(C)=O)c1)c1ccccc1` (stereo not given)?
CHRM5 agonist: inactive; CHRM5 PAM: inactive; CHRM4 PAM: inactive; CHRM4 antagonist: 54; CHRM4 agonist: inactive; M5 antag: inactive

How did CN1CCN(C(=O)/C=C/c2cn(-c3ccccc3)nc2-c2ccc3c(c2)OCCO3)CC1 do in these assays?
CHRM5 agonist: inactive; CHRM5 PAM: 19; CHRM4 PAM: inactive; CHRM4 antagonist: inactive; CHRM4 agonist: inactive; M5 antag: inactive

Assay outcomes from PubChem.
